Screening data from PubChem.
NR1D1 modulator: modulators of Rev-erb alpha DNA binding, primary screen, biochemical, FITC-DNA, fluorescence polarization, uHTS | AID 1259318, 2017 | Nuclear receptor subfamily 1 group D member 1 (Homo sapiens), P20393 | hit rate 0.79% among 370,000 | activity, % at 10 µM | Rev-erbα–FITC-DNA binding, 90 min;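 active means activity above about 14%, limit read from the data; passing the limit was not always enough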;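 further: 0% = DMSO wells with 35 nM protein and 100% = DMSO wells with 750 nM protein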
Target sequence (P20393 whole entry, looked up): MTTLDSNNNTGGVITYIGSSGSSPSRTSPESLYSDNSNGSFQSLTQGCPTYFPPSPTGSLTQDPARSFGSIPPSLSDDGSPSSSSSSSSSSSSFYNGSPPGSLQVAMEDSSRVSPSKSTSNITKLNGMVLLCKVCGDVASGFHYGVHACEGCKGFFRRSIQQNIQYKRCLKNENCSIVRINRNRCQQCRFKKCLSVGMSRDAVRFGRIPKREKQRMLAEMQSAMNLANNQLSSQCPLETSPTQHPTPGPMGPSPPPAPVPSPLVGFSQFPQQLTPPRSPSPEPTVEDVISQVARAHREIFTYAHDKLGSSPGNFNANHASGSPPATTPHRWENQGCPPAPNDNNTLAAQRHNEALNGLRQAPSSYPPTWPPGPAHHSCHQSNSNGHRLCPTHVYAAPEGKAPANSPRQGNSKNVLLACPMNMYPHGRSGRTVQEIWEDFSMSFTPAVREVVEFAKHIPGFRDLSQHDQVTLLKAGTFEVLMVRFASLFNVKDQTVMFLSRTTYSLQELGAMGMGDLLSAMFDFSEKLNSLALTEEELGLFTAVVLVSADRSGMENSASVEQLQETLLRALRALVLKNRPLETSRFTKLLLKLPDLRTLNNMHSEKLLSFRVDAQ
PG9 Ab binder: binders of HIV-1 gp120 antibody PG9, primary screen, biochemical, TR-FRET | TR-FRET gp120-PG9 antibody binding | inhibition, % at 6.7 µM | hit rate 0.43% among 360,000 | AID 624416, 2012; in the data active means inhibition above about 8.5%
NR2E3 ag-1: NR2E3 agonists in two-hybrid cells, primary screen, cell-based, luminescence, CHO-S, Gal4-NCOR/VP16-NR2E3. hit rate 0.35% among 360,000. Photoreceptor-specific nuclear receptor (Homo sapiens), Q9Y5X4. luciferase. inhibition of corepressor binding, % at 3.98 µM;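 active means inhibition above the mean of all tested compounds plus 3 SD, cut at about 70% in these data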;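 further: 0% = DMSO with NR2E3 transfected cells and 100% = cells lacking NR2E3 construct; higher means lower luciferase signal from less NR2E3 corepressor binding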
NR2E3 ag-2: inhibitors of NR2E3-RetCOR corepressor binding, primary screen, NR2E3 agonist project, biochemical, TR-FRET, GST-NR2E3, biotin-RetCOR | AID 2300, 2010 | Photoreceptor-specific nuclear receptor (Homo sapiens), Q9Y5X4 | 1536-well | hit rate 0.12% among 320,000 | inhibition of corepressor binding, % at 4.78 µM;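 active means percent inhibition above the cutoff of mean plus 3 SD of all tested compounds, set per screening campaign, cut at about 20% in these data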;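 further: 0% = DMSO wells and 100% = biotin wells as full block of FRET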
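System: GST-tagged NR2E3 plus biotinylated RetCOR corepressor; Buffer or medium: pH 7.5 Tris-based buffer; Probe or stimulus: RetCOR corepressor, biotinylated, 7 nM; Doses: compound at 4.8 µM, single dose; Schedule: 5 h incubation at 4 °C; Technique: time-resolved FRET; Evaluation: percent inhibition of TR-FRET ratio; Replication: one well per compound, singlicate testing.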
NR2E3 ag conf: NR2E3 agonist confirmation in cells, cell-based, luminescence, CHO-S two-hybrid; hit rate 51% among 2,300; inhibition, % at 3.98 µM; shares compounds with NR2E3 ag-1; CHO-S mammalian two-hybrid NR2E3-NCOR, luciferase luminescence;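 active means average inhibition above a cutoff equal to the mean inhibition of all tested compounds plus one SD, cut at about 70% in these data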;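 further: 0% = DMSO in NR2E3 cells and 100% = DMSO in cells lacking NR2E3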
VP16 counter: GAL4-VP16 reporter modulators, confirmation, counter-screen for NR2E3 agonist project, cell-based, luminescence, CHO-S, high throughput; hit rate 29% among 2,300; inhibition, % at 3.98 µM; shares compounds with NR2E3 ag-1; CHO-S GAL4-VP16 luciferase reporter; AID 624379, 2012;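 active means mean inhibition above a cutoff equal to the average over all tested compounds plus one standard deviation, cut at about 70% in these data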;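 further: luciferase from a UAS reporter driven by GAL4-VP16 transactivation; 0% = DMSO with VP16-transfected cells and 100% = DMSO with cells lacking VP16; higher means less reporter light so more repression of VP16 activity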
* = called active by the depositor; . = no result shown. Most compounds without a hit are left out; they make up all but 1.4% or so of the library.

SMILES	NR1D1 modulator	PG9 Ab binder	NR2E3 ag-1	NR2E3 ag-2	NR2E3 ag conf	VP16 counter
COc1ccc(CNS(=O)(=O)c2ccc3c(c2)N(C(C)=O)CC(C)S3)cc1 (centres undefined)	4	3	68	6	23	37
CC(C)(C)c1cc(C(C)(C)C)cc(S(=O)(=O)CCc2ccccn2)c1	2	0	-7	-1	.	.
Cc1ccc(-c2cnc(C(O)c3ccc(Cl)c(F)c3)[nH]2)cc1 (centres undefined)	.	.	49	.	49	34
O=C(Nc1ccc(F)cc1)Nc1cc(OCC(F)(F)F)cc(OCC(F)(F)F)c1	2	0	49	-2	98*	85*
CC(=O)N1CCc2c(sc(NC(=O)c3ccc([N+](=O)[O-])o3)c2C(N)=O)C1	2	-12	79*	.	15	26
Cc1ccn2c(NC3CCCCC3)c(-c3cccc(SC4CCCCC4)c3)nc2c1	3	1	7	.	.	.
CCCNC(=O)CS(=O)(=O)Cc1nc(-c2cccc(OC)c2)oc1C	-6	-1	10	4	.	.
COCCCN1CCc2[nH]c(=S)[nH]c(=O)c2C1	-2	0	-1	2	.	.
COC(=O)c1ccc(C)c(NC(=O)CCc2cc(OC)c(OC)c(OC)c2)c1	-4	0	-12	-2	.	.
COCc1cc(CN(C)C(=O)C2CCC(=O)N(Cc3cccc(OC)c3)C2)[nH]n1 (centres undefined)	-5	1	-13	0	.	.
CSc1ccc(COC(=O)c2cc([N+](=O)[O-])ccc2N2CCOCC2)cc1	0	-1	61	-1	12	27
O=c1c2c(nc3c(-c4ccc(Cl)cc4)c[nH]n13)CCC2	1	0	77*	-6	66	50
O=C(Nc1ccnc(-c2cccnc2)n1)c1ccc(F)cc1	.	.	.	1	.	.
CCC(C)[C@H]1CNC(=S)N1CCc1cc(C(F)(F)F)cc(C(F)(F)F)c1 (some centres undefined)	5	0	48	2	-4	17
CCOc1ccc(NS(=O)(=O)c2ccc3c(c2)N(C(C)=O)CC3)cc1	-1	0	15	0	.	.
CCCCN(C(=O)CCSc1ccc(F)cc1)c1c(N)n(Cc2ccccc2)c(=O)[nH]c1=O	-5	1	-5	2	.	.
CCCCC(C)Sc1nc2c([nH]1)c(=S)n(C)c(=O)n2C (centres undefined)	15	-1	87*	.	87*	61
O=[N+]([O-])c1ccc(Oc2ccc(S(=O)(=O)Nc3ccccc3)cc2)cc1	.	.	58	0	99*	79*
CCOc1ccc(OCCC(=O)Nc2ccc(F)cc2C)cc1	-2	-2	50	2	15	-25
CN(Cc1ccco1)C(=O)Cn1c(=O)oc2cc(S(=O)(=O)NCc3ccccc3)ccc21	-6	-3	0	2	.	.
C/C=C(/C)C(=O)OC1CC(C)(C)C[C@H]2C3=CC[C@@H]4[C@@]5(C)CCC(O[C@@H]6O[C@@H](C(=O)O)[C@@H](O)C(O[C@@H]7OC[C@H](O)[C@@H](O)[C@@H]7O[C@@H]7OC(CO)C(O)[C@@H](O)[C@@H]7O)C6O[C@@H]6OC(CO)C(O)C(O)C6O)[C@@](C)(CO)[C@@H]5CC[C@]4(C)[C@]3(C)CC(O)[C@@]12CO (some centres undefined)	.	.	48	.	40	17
CCN(CC)S(=O)(=O)c1cccc(NC(=O)Nc2cccc(C(F)(F)F)c2)c1	2	-2	75*	-1	65	53
CCOc1ccc(-c2nc(CSCC(=O)NCc3ccco3)c(C)o2)cc1	-2	1	100*	-1	93*	95*
Cc1cc(C(=O)CSc2ccc(F)cc2)cc(C)c1OC(=S)N(C)C	-2	0	63	2	43	9
CSc1ccccc1OCc1cc(C(=O)N2CCC(c3ccncc3)CC2)no1	3	0	101*	2	93*	79*
SMILES	NR1D1 modulator	PG9 Ab binder	NR2E3 ag-1	NR2E3 ag-2	NR2E3 ag conf	VP16 counter
O=C1Cc2c([nH]c3ccc([N+](=O)[O-])cc23)-c2ccccc2N1	-23	-2	85*	.	97*	71*
Oc1c(N=NC(=S)Nc2ccccc2F)c2ccccc2n1Cc1ccccc1	2	-3	-23	1	.	.
S=C(NCc1ccc(Cl)cc1)Nc1ccncc1	2	0	100*	1	84*	81*
COc1ccc(O)c(/C=N/Nc2nc(C)cc(-c3ccccc3)n2)c1	10	-1	-17	-2	.	.
O=C(c1ccc(F)cc1)C1CCN(c2ncnc3sccc23)CC1	5	.	.	.	.	.
CN(C)c1ncnc2c1ncn2[C@H]1CN(Cc2ccncc2)C[C@@H](CO)O1	-2	1	-46	.	.	.
CCc1nc2ccc(C(=O)N(C)C(C)C)cn2c1N(CC)Cc1cccc(Br)c1	9	2	72*	.	69	-10
O=C(O)CCSc1nc2ccccc2s1	4	1	54	2	53	67
COc1ccc(Nc2cnn(-c3nc4ccccc4s3)c(=O)c2Cl)cc1	0	0	-71	-6	.	.
COc1cc(/C=N/Nc2nc(Nc3ccccc3)nc(-n3nc(C)cc3C)n2)cc(OC)c1OC	0	-3	68	-1	-14	-45
O=c1[nH]c2cc([N+](=O)[O-])ccc2c2ccccc12	-3	-3	3	.	.	.
COc1ccc(NC(=O)C2Cc3c(-c4ccccc4)ccnc3O2)cc1OC (centres undefined)	.	.	78*	.	80*	71*
O=S(=O)(c1ccccc1)c1cnn2c(C(F)(F)F)cc(-c3ccccc3)nc12	-2	1	-16	-1	.	.
COc1ccc2nc(SCC(=O)N3CCCCC3)c(C#N)cc2c1	-3	-1	11	2	.	.
C=C(c1ccccc1OCc1cccc(Cl)c1)n1ccnc1	-1	.	.	.	.	.
Cc1cc(N2C(=O)c3ccccc3C2=O)n(C)n1	-2	-1	0	1	.	.
Cc1ccc(S(=O)(=O)CC2CSc3nc4ccccc4n32)cc1 (centres undefined)	0	-1	74*	-1	93*	70
COc1ccc2[nH]cc(C=O)c2c1	-4	0	-3	1	.	.
CC1Cc2ccccc2N1C(=S)NC(=O)c1ccc(Cl)cc1Cl (centres undefined)	7	-2	78*	2	28	26
CN(c1nc2ccccc2[nH]c1=O)C1CCCCC1	15	2	55	2	90*	73*
COCCN(Cc1cc2cc3c(cc2nc1Cl)OCO3)C(=O)Nc1ccc(F)cc1	.	1	52	-2	64	51
